The source made the active and inactive calls.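 Rule for the calls: active = inhibition above 10%; inactive = the rest.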

The test has as its target Hexokinase-4 (Homo sapiens) (UniProt P35557). Nature of the test: human glucokinase inhibition, counter-screen for TbHK1 inhibitor project, biochemical, recombinant hGlck (AID 492951). To be noted: G6PDH-coupled NADH absorbance 340 nm, at 10 µM. The essentials: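 Technique – A340 of NADH · Material – recombinant human glucokinase, G6PDH-coupled · Medium – TEA buffer pH 7.9 with 3.3 mM MgCl2, 0.75 mM NAD+ · Doses – single final test compound dose of 10 µM · Repeats – three replicates per compound · Times – 10 min preincubation at room temperature · Also added – glucose 20 mM and ATP 1 mM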

Sequence of Hexokinase-4 (Homo sapiens) (P35557 whole entry, looked up): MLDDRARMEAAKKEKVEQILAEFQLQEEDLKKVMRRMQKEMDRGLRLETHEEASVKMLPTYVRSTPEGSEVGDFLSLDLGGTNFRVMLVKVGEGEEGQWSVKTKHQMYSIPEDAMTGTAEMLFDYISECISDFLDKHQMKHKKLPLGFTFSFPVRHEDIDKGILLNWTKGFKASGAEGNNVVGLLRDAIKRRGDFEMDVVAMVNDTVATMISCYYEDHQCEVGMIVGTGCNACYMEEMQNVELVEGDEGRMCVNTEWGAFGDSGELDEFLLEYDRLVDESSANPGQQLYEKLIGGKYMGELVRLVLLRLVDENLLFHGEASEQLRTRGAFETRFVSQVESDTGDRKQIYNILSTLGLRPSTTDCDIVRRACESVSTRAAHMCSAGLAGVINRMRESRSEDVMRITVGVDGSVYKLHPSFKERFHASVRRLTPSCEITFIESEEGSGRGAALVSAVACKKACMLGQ

In the case of `O=c1ccsn1-c1ccccc1`, the outcome was inactive.

Consider `O=C1CCN(C(=O)Nc2cc(Cl)ccc2C(=O)O)CC1`, for which the outcome was inactive.
